Tests used:
[1] = Retardation factor, Rm of the compound by reversed phase partition chromatography; type: physicochemical
Mus musculus = experiment: Toxicity in sc implanted mouse L1210 cells allografted C3H/DBA2 F1 hybrid hybrid mouse assessed as optimum dose required to increase life span treated ip after 24 hrs after tumor inoculation and continued for 5 days; type: organism-based; details: in vivo
Summary of the method: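 10^5 L1210 cells implanted sc above the right axilla in 18.5-22.5-g C3H/DBA2 F1 hybrid mice. Ip dosing (0.2 mL per dose) ran daily for 5 days from 24 h. Dilution series at 0.18 log intervals, with the median dose set at the earlier ip L1210 optimum. Six mice per dose, one control group per six test groups. Tests were repeated until the highest dose was toxic and the lowest clearly suboptimal.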

L1210 [2] = experiment: Antileukemic activity against ip implanted mouse L1210 cells in C3H/DBA2 F1 hybrid hybrid mouse assessed as increase life span treated ip after 24 hrs after tumor inoculation and continued for 5 days; type: functional
Summary of the method: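 10^5 L1210 cells implanted ip in 18.5-22.5-g C3H/DBA2 F1 hybrid mice. Drug given ip from 24 h after inoculation, continuing for 5 days, each dose in 0.2 mL. Dose levels spaced at 0.18 log intervals, six mice per dose, one control group per six test groups. Read-out is life extension; 50-day survivors counted as cures.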

L1210 [3] = experiment: Antileukemic activity against sc implanted mouse L1210 cells in C3H/DBA2 F1 hybrid hybrid mouse assessed as increase life span treated ip after 24 hrs after tumor inoculation and continued for 5 days; type: functional
Summary of the method: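 10^5 L1210 cells implanted sc above the right axilla in 18.5-22.5-g C3H/DBA2 F1 hybrid mice. Drug given ip (0.2 mL) from 24 h for 5 days. Dilution series at 0.18 log intervals, centred on the optimum ip L1210 dose. Top dose had to show toxicity and lowest dose had to be suboptimal, otherwise the test was repeated. Read-out is life extension.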

[4] = Half life in mouse L1210 cells allografted C3H/DBA2 F1 hybrid hybrid mouse

SMILES | Rm [1] | Activity (Mus musculus) [mg/kg] | ILS (L1210 [2]) [%] | ILS (L1210 [3]) [%] | half-life [4] [min]
O=[N+]([O-])c1ccc2c(Nc3ccc(N4CCNCC4)cc3)c3ccccc3nc2c1 | -0.81 | 15 | >25 |  | 
CNC(=O)Nc1ccc(Nc2c3ccccc3nc3ccccc23)cc1 | 0.25 | 60 | 112 | >25 | 
Nc1ccc(Nc2c3ccccc3nc3ccccc23)cc1 |  |  |  |  | 12
COc1cc(NS(C)(=O)=O)ccc1Nc1c2ccccc2nc2c(C(N)=O)cccc12.Cl | -0.27 | 25 | 140 | 36 | 
CNC(=O)c1cccc2c(Nc3ccc(NS(C)(=O)=O)cc3OC)c3ccccc3nc12.Cl | 0.06 | 8.3 | 166 | 59 | 
COc1cc(NS(C)(=O)=O)ccc1Nc1c2ccccc2nc2c(C(=O)N(C)C)cccc12.Cl | 0.09 | 15 | 84 | 61 | 
COc1cc(NS(C)(=O)=O)ccc1Nc1c2ccccc2nc2c(C(=O)NCC(N)=O)cccc12.Cl | -0.54 | 62 | 105 | 41 | 
COc1cc(NS(C)(=O)=O)ccc1Nc1c2ccccc2nc2c(C(=O)NCC(O)CO)cccc12.Cl (configuration not stated) | -0.36 | 92 | 72 |  | 
Br.CS(=O)(=O)N(CC(O)CO)c1ccc(Nc2c3ccccc3nc3ccccc23)cc1 (configuration not stated) | -0.03 | 65 | >25 |  | 
COc1ccc(Nc2c3ccccc3nc3cc([N+](=O)[O-])ccc23)cc1.Cl | 0.49 | 90 | 33 |  | 
COc1ccc(Nc2c3ccccc3nc3cc(N)ccc23)cc1.Cl | 0.31 | 15 | 66 |  | 
Br.CN1CCN(c2ccc(Nc3c4ccccc4nc4cc([N+](=O)[O-])ccc34)cc2)CC1 | -0.78 | 60 | >25 |  | 
Br.c1ccc2c(Nc3ccc(N4CCNCC4)cc3)c3ccccc3nc2c1 | -0.8 | 15 | >25 |  | 
Br.CN1CCN(c2ccc(Nc3c4ccccc4nc4ccccc34)cc2)CC1 | -0.68 | 50 | >25 |  | 
CC(=O)N1CCN(c2ccc(Nc3c4ccccc4nc4ccccc34)cc2)CC1.Cl | 0.23 | 75 | 81 |  | 
CS(=O)(=O)N1CCN(c2ccc(Nc3c4ccccc4nc4ccccc34)cc2)CC1.Cl | 0.21 | 200 | 69 |  | 
Cl.NC(=O)N1CCN(c2ccc(Nc3c4ccccc4nc4ccccc34)cc2)CC1 | -0.11 | 37 | 78 |  | 
CCOC(=O)NNc1ccc(Nc2c3ccccc3nc3ccccc23)cc1.Cl | 0.41 | 25 | 67 |  | 
CNC(=O)Nc1ccc(Nc2c3ccccc3nc3ccccc23)c(OC)c1.Cl | 0.51 | 50 | 72 |  | 
CCOC(=O)N1CCN(C(=O)Nc2ccc(Nc3c4ccccc4nc4ccccc34)cc2)CC1.Cl | 0.59 | 50 | 29 |  | 
COC(=O)NNC(=O)Nc1ccc(Nc2c3ccccc3nc3ccccc23)cc1.Cl | -0.04 | > 500 | 67 |  | 
Cl.O=C(Nc1ccc(Nc2c3ccccc3nc3ccccc23)cc1)OCC(O)CO (configuration not stated) | -0.06 | 25 | 63 | >25 | 
CC(=O)NCCS(=O)(=O)Nc1ccc(Nc2c3ccccc3nc3ccccc23)cc1.Cl | -0.06 | 50 | 94 | >25 | 
COC(=O)NCCS(=O)(=O)Nc1ccc(Nc2c3ccccc3nc3ccccc23)cc1.Cl | 0.24 | > 500 | 67 |  | 

SMILES | Rm [1] | Activity (Mus musculus) [mg/kg] | ILS (L1210 [2]) [%] | ILS (L1210 [3]) [%] | half-life [4] [min]
CS(=O)(=O)NCCS(=O)(=O)Nc1ccc(Nc2c3ccccc3nc3ccccc23)cc1.Cl | -0.14 | 110 | 33 |  | 
Cl.NC(=O)NCCS(=O)(=O)Nc1ccc(Nc2c3ccccc3nc3ccccc23)cc1 | -0.21 | 200 | 53 | >25 | 
Cl.O=C1CNC(=O)N1CCS(=O)(=O)Nc1ccc(Nc2c3ccccc3nc3ccccc23)cc1 | -0.19 | 160 | 51 | >25 | 
CC(=O)N(C)CCS(=O)(=O)Nc1ccc(Nc2c3ccccc3nc3ccccc23)cc1.Cl | 0.05 | 200 | 54 |  | 
CC(=O)NCCCS(=O)(=O)Nc1ccc(Nc2c3ccccc3nc3ccccc23)cc1.Cl | -0.01 | > 500 | 26 |  | 
Cl.O=C1CCS(=O)(=O)N1c1ccc(Nc2c3ccccc3nc3ccccc23)cc1 | 0.13 | 200 | 33 |  | 
Cl.O=C(O)CCS(=O)(=O)Nc1ccc(Nc2c3ccccc3nc3ccccc23)cc1 | 0.1 | 350 | >25 |  | 
COC(=O)CCS(=O)(=O)Nc1ccc(Nc2c3ccccc3nc3ccccc23)cc1.Cl | 0.57 | > 500 |  | >25 | 
Cl.NC(=O)CCS(=O)(=O)Nc1ccc(Nc2c3ccccc3nc3ccccc23)cc1 | -0.34 | > 500 | 67 |  | 
CN(C)C(=O)CCS(=O)(=O)Nc1ccc(Nc2c3ccccc3nc3ccccc23)cc1.Cl | 0.17 | 150 | 63 |  | 
CC(CS(=O)(=O)Nc1ccc(Nc2c3ccccc3nc3ccccc23)cc1)C(N)=O.Cl (configuration not stated) | -0.11 | 50 | >25 |  | 
COCCS(=O)(=O)Nc1ccc(Nc2c3ccccc3nc3ccccc23)cc1.Cl | 0.21 | 280 | 79 | 25 | 
COc1cc(NS(C)(=O)=O)ccc1Nc1c2ccccc2nc2c(C(=O)N[C@H]3[C@@H](OC)O[C@H](COC(C)=O)[C@@H](OC(C)=O)[C@@H]3OC(C)=O)cccc12.Cl | 0.62 | > 400 | >25 |  | 
COc1cc(NS(C)(=O)=O)ccc1Nc1c2ccccc2nc2c(C(=O)N[C@H]3[C@@H](OC)O[C@H](CO)[C@@H](O)[C@@H]3O)cccc12.Cl | -0.57 | 180 | 100 | 49 | 
CCCS(=O)(=O)Nc1ccc(Nc2c3ccccc3nc3c(C(=O)N[C@H]4[C@@H](OC)O[C@H](CO)[C@@H](O)[C@@H]4O)cccc23)c(OC)c1.Cl | -0.1 | 400 | 180 | 51 | 
Br.COc1cc(NS(C)(=O)=O)ccc1Nc1c2ccccc2nc2c(CCC(N)=O)cccc12 | -0.17 | 15 | 94 | 30 | 
Br.COc1cc(NS(C)(=O)=O)ccc1Nc1c2ccccc2nc2cc(CCC(N)=O)ccc12 | -0.25 | 125 | 58 |  | 
COc1cc(NS(C)(=O)=O)ccc1Nc1c2ccccc2nc2c(OCCO)cccc12.Cl | 0.09 | 5 | 112 | 28 | 
COc1cc(NS(C)(=O)=O)ccc1Nc1c2ccccc2nc2c(OCC(O)CO)cccc12.Cl (configuration not stated) | -0.09 | 17 | 123 | 43 | 
Cc1cc(NS(C)(=O)=O)ccc1Nc1c2ccccc2nc2c(OCC(O)CO)cccc12.Cl (configuration not stated) | -0.03 | 100 | 110 | 41 | 
COc1cc(NS(C)(=O)=O)ccc1Nc1c2ccc(I)cc2nc2c(OCC(O)CO)cccc12.Cl (configuration not stated) | 0.06 | 62 |  | >25 | 
CS(=O)(=O)Nc1ccc(Nc2c3ccccc3nc3ccccc23)cc1 | 0 | 45 | 107 | 28 | 
COc1cc(NS(C)(=O)=O)ccc1Nc1c2ccccc2nc2ccccc12 [AMSACRINE] | 0.18 | 6.7 | 114 | 27 | 
